Measured values published in ChEMBL document CHEMBL1146030, “Identification of thieno[3,2-b]pyrroles as allosteric inhibitors of hepatitis C virus NS5B polymerase” (Bioorg Med Chem Lett, 2006).
Active and inactive are the calls of the source. The rule behind the calls is not given here.

Columns and labels:
[1] = target: RNA-directed RNA polymerase (Hepacivirus hominis, UniProt O39930); experiment: Inhibition of HCV BK NS5B deltaC55 RNA dependent RNA polymerase; set-up: species or system Hepatitis C virus (isolate BK)
Sequence of RNA-directed RNA polymerase (O39930 whole entry): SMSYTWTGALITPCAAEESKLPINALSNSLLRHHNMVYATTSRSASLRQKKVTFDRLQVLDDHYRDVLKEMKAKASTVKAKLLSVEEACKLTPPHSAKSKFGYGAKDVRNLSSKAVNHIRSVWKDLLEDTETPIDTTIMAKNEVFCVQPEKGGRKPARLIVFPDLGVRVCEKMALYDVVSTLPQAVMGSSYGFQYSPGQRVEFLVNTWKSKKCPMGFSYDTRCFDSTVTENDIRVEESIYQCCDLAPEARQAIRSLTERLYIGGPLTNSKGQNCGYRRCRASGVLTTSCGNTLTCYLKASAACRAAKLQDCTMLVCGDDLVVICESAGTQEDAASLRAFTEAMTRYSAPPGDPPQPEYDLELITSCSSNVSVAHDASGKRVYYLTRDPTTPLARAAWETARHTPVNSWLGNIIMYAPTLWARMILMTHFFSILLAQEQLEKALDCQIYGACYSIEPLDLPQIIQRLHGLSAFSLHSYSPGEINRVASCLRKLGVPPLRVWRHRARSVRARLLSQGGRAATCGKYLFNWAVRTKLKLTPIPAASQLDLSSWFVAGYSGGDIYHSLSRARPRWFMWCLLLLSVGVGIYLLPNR
Summary of the method: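 Purified NS5B ΔC55 enzyme from HCV genotype BK strain, assayed with heterogeneous template RNA; IC50 determined with a modified literature protocol.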

[2] = system: Hepatitis C virus; experiment: Inhibition of HCV RNA replication in Huh7 cells up to 100 uM; type: functional, organism-based; conditions: Hepacivirus hominis; Huh-7
[3] = system: Hepatitis C virus; experiment: Inhibition of HCV RNA replication in Huh7 cells in presence of 10% fetal calf serum; type: functional, organism-based, Hepacivirus hominis; conditions: Huh-7
[4] = Partition coefficient, log D at pH 7.4; conditions: octanol/water

O=C(O)c1cc2c(nc(-c3ccccc3)n2C2CCCCC2)s1
IC50 [1]: 13800 nM
Activity [2]: inactive

O=C(O)c1ccc2cc(C3CCCCC3)c(-c3ccccc3)nc2c1
IC50 [1]: > 50000 nM
Activity [2]: inactive

O=C(O)c1ccc2c(C3CCCCC3)c(-c3ccccc3)cn2c1
IC50 [1]: 94 nM
Activity [2]: inactive

O=C(O)c1cc2nc(-c3ccccc3)n(C3CCCCC3)c2s1
IC50 [1]: 17200 nM
Activity [2]: inactive

COc1ccc(-c2nc3cc(C(=O)O)ccc3n2C2CCCCC2)cc1
IC50 [1]: 11200 nM
EC50 [3]: > 50 µM

O=C(O)c1cc2c(C3CCCCC3)c(-c3ccccc3)[nH]c2s1
IC50 [1]: 120 nM
EC50 [3]: 19.5 µM

O=C(O)c1ccc2c(c1)nc(-c1ccccc1)n2C1CCCCC1
IC50 [1]: 6500 nM
EC50 [3]: > 50 µM

O=C(O)c1ccc2c(C3CCCCC3)c(-c3ccccc3)[nH]c2c1
EC50 [3]: 6.7 µM

CN(C)C(=O)Cn1c(-c2ccccc2)c(C2CCCCC2)c2ccc(C(=O)O)nc21
IC50 [1]: 320 nM
EC50 [3]: 9.8 µM
logD [4]: 1.1

CN(C)C(=O)Cn1c(-c2ccccc2)c(C2CCCCC2)c2cc(C(=O)O)sc21
IC50 [1]: 230 nM
EC50 [3]: 9.5 µM

O=C(O)c1ccc2c(C3CCCCC3)c(-c3ccccc3)[nH]c2n1
IC50 [1]: 150 nM
EC50 [3]: 16.8 µM
logD [4]: 3.3

COc1ccc(-c2nc(/C=C/C(=O)O)cn2C2CCCCC2)cc1
IC50 [1]: 77300 nM
Activity [2]: inactive

O=C(O)c1c[nH]c2c(C3CCCCC3)c(-c3ccccc3)nc-2c1
IC50 [1]: 1900 nM
EC50 [3]: 48.2 µM
logD [4]: 2.5

O=C(O)c1cc2nc(-c3ccccc3)n(C3CCCCC3)c2[nH]1
IC50 [1]: > 50000 nM
Activity [2]: inactive

CN(C)C(=O)Cn1c(-c2ccccc2)c(C2CCCCC2)c2ncc(C(=O)O)cc21
IC50 [1]: 2200 nM
EC50 [3]: > 50 µM
logD [4]: 0.8

O=C(O)c1ccc2nc(-c3ccccc3)c(C3CCCCC3)cc2c1
IC50 [1]: 4800 nM
Activity [2]: inactive

O=C(O)c1cc2[nH]c(-c3ccccc3)c(C3CCCCC3)c2s1
IC50 [1]: 66 nM
EC50 [3]: 11.2 µM
logD [4]: 3.4

O=C(O)c1ccc2c(C3CCCCC3)c(-c3ccccc3)n(CC(=O)N3CCOCC3)c2c1
EC50 [3]: 0.8 µM

CN(C)C(=O)Cn1c(-c2ccccc2)c(C2CCCCC2)c2sc(C(=O)O)cc21
IC50 [1]: 58 nM
EC50 [3]: 2.9 µM
